Measurements from ChEMBL document CHEMBL1124994, “New and versatile approaches to the synthesis of CPP-related competitive NMDA antagonists. Preliminary structure-activity relationships and pharmacological evaluation” (J Med Chem, 1990).

What was measured:
[1] = target: T1, Glutamate NMDA receptor (Rattus norvegicus) (UniProt P35439+Q00959+Q00960+Q00961+Q62645+Q8VHN2+Q9R1M7); settings: filed as agonist
Glutamate NMDA receptor [2] = assay: Inhibition of N-methyl-D-aspartate glutamate receptor by using [3H]CPP as a radioligand from the rat cortical membranes.; assay type: cell membranes, Membrane
[3] = target: T1, Glutamate NMDA receptor (Rattus norvegicus); assay: Binding affinity for glutamate-stimulated TCP binding site of N-methyl-D-aspartate glutamate receptor from rat brain by using [3H]-TCP as radioligand; ant = antagonist; settings: filed as antagonist
Procedure, shortened: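 Crude synaptic membranes from rat whole brain minus cerebellum and brainstem, stored at -70 °C, treated with 0.01% Triton X-100 in 50 mM Tris-HCl pH 7.6 at 37 °C for 30 min, then washed. Incubated with 15 mg tissue and 1 nM [3H]TCP in 5 mM Tris-HCl pH 8.0 for 1 h at 25 °C. Filtered on PEI-treated filters, counted by scintillation. Nonspecific binding: 100 µM (+)-SKF 10047.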

Glutamate NMDA receptor [4] = assay: Binding affinity was determined by the ability to displace [3H]-CPP from N-methyl-D-aspartate glutamate receptor of rat brain
Procedure, shortened: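 Radioligand displacement of [3H]CPP from rat cortical crude synaptic membranes.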

Glutamate NMDA receptor [5] = assay: Compound was tested for inhibition of N-methyl-D-aspartate glutamate receptor by using [3H]CPP as a radioligand from the rat cortical membranes; assay type: cell membranes, Membrane
[6] = target: T1, Glutamate NMDA receptor (Rattus norvegicus); assay: Binding affinity for glutamate-stimulated TCP binding site of N-methyl-D-aspartate glutamate receptor from rat brain by using [3H]TCP as radioligand; Antagonist; settings: filed as antagonist
Procedure, shortened: (§1)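 Rat whole brain minus cerebellum and brain stem; crude synaptic membranes stored at -70 °C, then treated with 0.01% Triton X-100 in 50 mM Tris-HCl pH 7.6 for 30 min at 37 °C and washed three times. Incubation with 15 mg wet tissue and 1 nM [3H]TCP in 5 mM Tris-HCl pH 8.0, 1 h, 25 °C. Filtration through PEI-treated glass-fiber filters, scintillation counting. Nonspecific binding defined with 100 µM (+)-SKF 10047.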

[7] = target: T1, Glutamate NMDA receptor (Rattus norvegicus); assay: Binding affinity for glutamate-stimulated TCP binding site of N-methyl-D-aspartate glutamate receptor from rat brain by using [3H]TCP as radioligand;Antagonist; settings: filed as antagonist
Procedure, shortened: as §1

[8] = target: T1, Glutamate NMDA receptor (Rattus norvegicus); assay: Binding affinity for glutamate-stimulated TCP binding site of N-methyl-D-aspartate glutamate receptor from rat brain by using [3H]TCP as radioligand; Agonist; settings: filed as agonist
Procedure, shortened: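 Rat whole brain minus cerebellum and brainstem, crude synaptic membranes stored at -70 °C; thawed, treated with 0.01% Triton X-100 in 50 mM Tris-HCl pH 7.6 at 37 °C for 30 min, washed ≥3 times. Test agents incubated with 15 mg tissue (wet weight) and [3H]TCP 1 nM in 5 mM Tris-HCl pH 8.0, 1 h, 25 °C. Filtration, scintillation counting; nonspecific binding with 100 μM (+)-SKF 10047.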

Glutamate NMDA receptor [9] = assay: Compound was tested for inhibition of [3H]CPP binding from N-methyl-D-aspartate glutamate receptor in the rat cortical membranes.; assay type: cell membranes, Membrane

In the case of `N[C@@H](CCC(=O)O)C(=O)O`, the GSTCP activity [1] is reported as “Agonist”.
Molecule `O=C(O)C1CN(Cc2cccc(CP(=O)(O)O)c2)CCN1` (stereo not given) has an IC50 (Glutamate NMDA receptor [2]) greater than 100 µM.
With `NC(CCCP(=O)(O)O)C(=O)O` (stereo not given) the GSTCP activity [3] was “Antagonist” and the IC50 (Glutamate NMDA receptor [4]) was 0.29 µM.
`O=C(O)C1CN(c2ccccc2P(=O)(O)O)CCN1` (stereo not given) was tested, and the IC50 (Glutamate NMDA receptor [5]) was greater than 100 µM.
`O=C(O)C1CN(c2cccc(P(=O)(O)O)c2)CCN1` (stereo not given) gave an IC50 (Glutamate NMDA receptor [2]) of 83 µM.
With `O=C(O)C1CN(CCP(=O)(O)O)CCN1` (stereo not given) the IC50 (Glutamate NMDA receptor [2]) was 9.8 µM and the GSTCP activity [6] was “Antagonist”.
Work on `O=C(O)C1CN(CCCP(=O)(O)O)CCN1CCCCC(c1ccccc1)c1ccccc1` (stereo not given) yielded an IC50 (Glutamate NMDA receptor [2]) greater than 100 µM.
With `O=C(O)CCCN1CCNC(C(=O)O)C1` (stereo not given) the IC50 (Glutamate NMDA receptor [2]) was 0.85 µM and the GSTCP activity [7] was “Antagonist”.
In the case of `O=C(O)[C@@H]1C[C@H](CP(=O)(O)O)CCN1` [SELFOTEL], the IC50 (Glutamate NMDA receptor [2]) is reported as 0.065 µM and the GSTCP activity [6] is reported as “Antagonist”.
In the case of `O=C(O)C1CN(CCCP(=O)(O)O)CCN1CCCCc1ccccc1` (stereo not given), the IC50 (Glutamate NMDA receptor [2]) is reported as greater than 100 µM.
`O=C(O)C1CN(CCCP(=O)(O)O)CCN1CCC=C(c1ccccc1)c1ccccc1` (stereo not given) was tested, and the IC50 (Glutamate NMDA receptor [2]) was greater than 100 µM.
`O=C(O)C1CN(CCCP(=O)(O)O)CCN1` (stereo not given) was tested, and the IC50 (Glutamate NMDA receptor [2]) was 0.079 µM and the GSTCP activity [8] was “Agonist”.
With `CP(=O)(O)CCCN1CCNC(C(=O)O)C1` (stereo not given) the GSTCP activity [3] was “Antagonist” and the IC50 (Glutamate NMDA receptor [2]) was 0.78 µM.
In the case of `O=C(O)C1CN(CP(=O)(O)O)CCN1` (stereo not given), the IC50 (Glutamate NMDA receptor [5]) is reported as 0.32 µM and the GSTCP activity [6] is reported as “Antagonist”.
Work on `O=C(O)C1CN(CCCP(=O)(O)O)CCN1CCC(c1ccccc1)c1ccccc1` (stereo not given) yielded an IC50 (Glutamate NMDA receptor [5]) greater than 100 µM.
For `NC(CCCCCP(=O)(O)O)C(=O)O` (stereo not given) [AP-7], the GSTCP activity [3] was “Antagonist” and the IC50 (Glutamate NMDA receptor [2]) was 0.76 µM.
In the case of `O=C(O)C1CN(C(c2ccccc2)P(=O)(O)O)CCN1` (stereo not given), the IC50 (Glutamate NMDA receptor [2]) is reported as 5.8 µM, the IC50 (Glutamate NMDA receptor [9]) is reported as 13.3 µM and the GSTCP activity [6] is reported as “Antagonist”.
For `CN[C@H](CC(=O)O)C(=O)O` [N-METHYL-D-ASPARTIC ACID (NMDA)], the GSTCP activity [1] was “Agonist” and the IC50 (Glutamate NMDA receptor [9]) was 4.55 µM.
With `O=C(O)CN1CCNC(C(=O)O)C1` (stereo not given) the IC50 (Glutamate NMDA receptor [2]) was 16 µM and the GSTCP activity [6] was “Antagonist”.
For `O=C(O)c1ccccc1C(=O)N1CCNC(C(=O)O)C1` (stereo not given), the IC50 (Glutamate NMDA receptor [2]) was greater than 100 µM.
With `CN1CCN(CCCP(=O)(O)O)CC1C(=O)O` (stereo not given) the IC50 (Glutamate NMDA receptor [2]) was 47.7 µM.
For `O=C(O)C1CN(CCCCP(=O)(O)O)CCN1` (stereo not given), the IC50 (Glutamate NMDA receptor [2]) was 48 µM and the GSTCP activity [6] was “Antagonist”.
